These results are taken from ChEMBL document CHEMBL4130499, “Serendipitous discovery of potent human head and neck squamous cell carcinoma anti-cancer molecules: A fortunate failure of a rational molecular design” (Eur J Med Chem, 2017).

Each structure is given as a SMILES string. Active and inactive are the calls of the source. The rule behind the calls is not given here. Bounds are passed on as bounds.

Data set [1] deals with 184B5. In words: Cytotoxicity in human 184B5 cells assessed as reduction in cell viability incubated for 24 hrs by MTT assay. Format: cell-based. The following applies: 184B5, 24 h. The method in brief:
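184B5 immortalized non-cancer breast epithelial cells; cytotoxicity over 24 h drug exposure, evaluated alongside the HNSCC lines; IC50 in nM taken as mean of three independent triplicate experiments ± standard error.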

The target of data set [2] is T1, Histone deacetylase (Homo sapiens) (UniProt Q13547+O15379+Q9UBN7+Q92769+Q9UQL6+Q8WUI4+Q9BY41+Q96DB2+P56524+Q9UKV0+Q969S8). In words: Ratio of inhibition of HDAC in human HN13 cells assessed as increase in histone H3 acetylation to IC50 for inhibition of HDAC in human HeLa nuclear extracts.
For data set [3], the system named is WSU-HN13. In words: Induction of PTEN protein expression in human HN13 cells assessed as reduction in PI3K/Akt/mTOR signalling by measuring reduction in pS6 protein expression incubated for 24 hrs by Western blot. Format: functional, cell-based. The method in brief: (§1)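 HN13 cells treated 24 h with 1.0 or 10.0 nM compound versus vehicle controls. Lysed in Tris pH 7.5/SDS/β-mercaptoethanol with protease inhibitors at 4 °C, protein quantified by BCA. 30 μg loaded for SDS-PAGE, transferred to PVDF, blocked 1 h in 5% milk, probed for PTEN (and pS6) with GAPDH loading control. HRP chemiluminescent detection.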
(In general: Immunoblotting shows a protein as a band on a membrane.)

Data set [4] can be described thus: Cytotoxicity in human HN6 cells assessed as reduction in cell viability incubated for 24 hrs by MTT assay. The following applies: HN-6, 24 h. Format: functional, cell-based. An outline of the steps:
(§2)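 HNSCC lines (HN6, HN12, HN13) grown in DMEM with 10% fetal calf serum at 37 °C, 5% CO2, to 70–80% confluence. Seeded, after 24 h exposed to rising compound concentrations for a further 24 h. MTT (5 mg/mL in PBS) added, formazan dissolved in DMSO, absorbance read at 590 nm. IC50 in nM, mean of three independent triplicate experiments ± standard error.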
In general terms: Tetrazolium dyes change colour on reduction, which living cells bring about.

In data set [5] the test system is WSU-HN13. In words: Cytotoxicity in human HN13 cells assessed as reduction in cell viability incubated for 24 hrs by MTT assay. It is filed as functional, cell-based. The following applies: WSU-HN13, 24 h. An outline of the steps: as §2
Data set [6] has as its target T1, Histone deacetylase (Homo sapiens). The data set is described as follows: Inhibition of HDAC in human HN13 cells assessed as increase in histone H3 acetylation at 1 nM incubated for 24 hrs by Western blot.
The nature of data set [7]: Selectivity index, ratio of IC50 for cytotoxicity in human […] cells. It is filed as toxicity, cell-based. The following applies: HN13 cells and 184B5 cells, read-out: Ratio IC50.
Data set [8] has as its target T1, Histone deacetylase (Homo sapiens). In words: Inhibition of HDAC in human HN13 cells assessed as reduction in histone H3 acetylation incubated for 24 hrs by immunofluorescence assay. It is filed as cell-based. An outline of the steps: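 HN13 on glass coverslips, overnight at 37 °C, then treated 24 h at 1 and 10 nM, TSA as positive control. Fixed in 4% paraformaldehyde, permeabilized with 0.5% Triton X-100, blocked in 3% BSA/PBS. Anti-AcH3 (lys9) primary 2 h, TRITC anti-rabbit 1 h, nuclear counterstain.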

Data set [9] in a line: Cytotoxicity in human HN12 cells assessed as reduction in cell viability incubated for 24 hrs by MTT assay. Format: functional, cell-based. The following applies: HN12, 24 h. The method in brief: as §2
The target in data set [10] is T1, Histone deacetylase (Homo sapiens). In words: Inhibition of HDAC in human HeLa nuclear extracts at 500 uM incubated for 60 mins using fluorometric substrate by fluorometric assay. Format: protein assay. The method in brief: (§3)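 HeLa nuclear extract incubated with compound, assay buffer and acetyl-lysine fluorogenic HDAC substrate for 60 min at 37 °C. Lysine developer then added for a further 30 min at 37 °C. Fluorescence read at ex 370/em 450 nm. Water served as positive control and 20 µM TSA as inhibitor control.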

In data set [11] the test system is WSU-HN13. The data set is described as follows: Induction of PTEN protein expression in human HN13 cells incubated for 24 hrs by Western blot. Format: functional, cell-based. An outline of the steps:
as §1

In data set [12] the target is Histone deacetylase. In words: Inhibition of HDAC in human HeLa nuclear extracts incubated for 60 mins using fluorometric substrate by fluorometric assay. Format: protein assay. The method in brief: as §3

For orientation: IC50 means the midpoint of a concentration-inhibition curve. Usually inhibition stands for the drop in the measured response relative to a control, in per cent. With `NC(=O)c1ccc(NS(=O)(=O)c2ccc(-c3ccccc3)cc2)cc1O`, the 50% inhibitory concentration (IC50) in data set [1] is 1960 nM; in data set [4], 4.73 nM; in data set [5] it was 9.66 nM; in data set [9], 4.99 nM. Also, the Ratio in [2] amounted to 10. Further, the Activity entry in data set [3] and in [11] was “Dose-dependent effect” in each case. In addition, the inhibition entry in data set [6] is “Active”. Further, in [7], the selectivity ratio is more than 200. In addition, the inhibition entry was “Dose-dependent effect” in data set [8] and 20% in data set [10].
As for `O=CN/N=C/c1ccc(NS(=O)(=O)c2ccc(-c3ccccc3)cc2)cc1O`, the IC50 in data set [1] amounted to 1840 nM; in [4] it was 4.94 nM; in [5] it was 9.85 nM; in data set [12], 292000 nM; in data set [9], 5.03 nM. Further, in [2], the Ratio stood at 10. For the same molecule, the Activity result in [3] and in data set [11] was “Dose-dependent effect” each time. For the same molecule, the inhibition result in data set [6] was “Active”. In data set [7], the selectivity ratio is more than 186. Besides, the inhibition entry in data set [8] is “Dose-dependent effect”.
